Key:
[1] = melting temperature; fluorescence melt of hairpins on a sequencing array, two-state fit, raised by 9.35 °C to match UV melts; details: sodium 0.088 M
Summary of the method: (§1)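 Folding enthalpy and melting temperature were estimated with bootstrapped two-state fits and combined across four replicates by inverse-variance weighting, with fitted temperatures raised by 9.35 °C to match UV melts. The data were Cy3 fluorescence of library hairpins, with annealed Cy3 and quencher oligos, on a sequenced MiSeq flow cell in 50 mM Na-HEPES pH 8.0, 25 mM NaCl, imaged in 2.5 °C steps up to 60 °C and normalised to pre-quench Cy3 and control constructs.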

[2] = folding enthalpy; higher = less favourable; fluorescence melt of hairpins on a sequencing array, two-state fit; details: sodium 0.088 M
Summary of the method: as §1

| Sequence | Tm [1] | folding enthalpy [2] |
| --- | --- | --- |
| GTCGGAGGAAACTCCAAC ((.((((....)))).)) | 35.5 °C | -22.7 kcal/mol |
| GTCGGCCCGAAAGGGGAC (((..(((....)))))) | 43.3 °C | -12.6 kcal/mol |
| GTCGGCCGAAAGGCGAC (((.(((....)))))) | 67.2 °C | -21.9 kcal/mol |
| GTCGGCGAAAGCCGCGAC ((((((....)))..))) | 57.7 °C | -11.6 kcal/mol |
| GTCGGCGCGAAAGCGGAC (((..(((....)))))) | 45.6 °C | -13.8 kcal/mol |
| GTCGGGAAACCGAC (((((....))))) | 66 °C | -24.2 kcal/mol |
| GTCGGGGGAAACCCTGGC (.(.(((....))).).) | 43.9 °C | -21.8 kcal/mol |
| GTCGGGGGAAACTCCGAC (((((.(....).))))) | 57.6 °C | -44.7 kcal/mol |
| GTCGGTCGAAAGACGAC (((.(((....)))))) | 55.1 °C | -29.2 kcal/mol |
| GTCGGTGGAAACACCGGC (.(((((....))))).) | 63.2 °C | -23.8 kcal/mol |
| GTCGGTGGAAACATCGGC (.((.((....)).)).) | 44.4 °C | -26.2 kcal/mol |
| GTCGTAACGAAAGTTGAC (((..(((....)))))) | 35.8 °C | -22.4 kcal/mol |
| GTCGTACGAAAGTAAGAC (((.(((....))).))) | 52.1 °C | -33.2 kcal/mol |
| GTCGTCCGAAAGGAAGAC (((.(((....))).))) | 55.9 °C | -33 kcal/mol |
| GTCGTCGAAAGACCAGAC ((((((....)))..))) | 34.9 °C | -16.6 kcal/mol |
| GTCGTCGAAAGACCGGAC ((((((....)))..))) | 37.4 °C | -16.9 kcal/mol |
| GTCGTCGAAAGACGAGAC ((((((....)))..))) | 49.8 °C | -10.8 kcal/mol |
| GTCGTCGCGAAAGCGGAC (((..(((....)))))) | 46.5 °C | -10.6 kcal/mol |
| GTCGTCGGAAACGACAAC ((.((((....)))).)) | 47.4 °C | -13 kcal/mol |
| GTCGTCGGAAACGATGGC (.(.(((....))).).) | 46.2 °C | -25.4 kcal/mol |
| GTCGTGACGAAAGTCGAC (((..(((....)))))) | 46.3 °C | -16.6 kcal/mol |
| GTCGTGGCGAAAGCCGAC (((..(((....)))))) | 54.6 °C | -17.2 kcal/mol |
| GTCGTGGGAAACTGCGAC ((((..(....)..)))) | 46.9 °C | -18.5 kcal/mol |

| Sequence | Tm [1] | folding enthalpy [2] |
| --- | --- | --- |
| GTCGTTCGAAAGAATGAC (((.(((....))).))) | 54.9 °C | -42.1 kcal/mol |
| GTCGTTGGAAACAATGAC (((.(((....))).))) | 48.3 °C | -32.5 kcal/mol |
| GTCGTTGGAAACAGCGAC ((((.((....)).)))) | 52.4 °C | -37.5 kcal/mol |
| GTCGTTGGAAACGATGAC (((.(.(....).).))) | 49 °C | -13.5 kcal/mol |
| GTCGTTTCGAAAGAAGAC (((..(((....)))))) | 28.9 °C | -14 kcal/mol |
| GTCTAAGCGAAAGCTGAC (((..(((....)))))) | 43.1 °C | -17.2 kcal/mol |
| GTCTAAGGAAACTTAGAC (((((((....))))))) | 51.5 °C | -41.9 kcal/mol |
| GTCTACGAAAGTAACGAC ((((((....)))..))) | 31.3 °C | -16.4 kcal/mol |
| GTCTACGAAAGTACAGAC ((((((....)))..))) | 33.4 °C | -18.1 kcal/mol |
| GTCTACGAAAGTACGGAC ((((((....)))..))) | 34.1 °C | -12.1 kcal/mol |
| GTCTACGGAAACGCAGAC ((((.((....)).)))) | 45.1 °C | -35 kcal/mol |
| GTCTACGGAAACGTAAAC ((.((((....)))).)) | 27.7 °C | -14.4 kcal/mol |
| GTCTAGAAATAGAC (((((....))))) | 40.5 °C | -14.9 kcal/mol |
| GTCTAGACGAAAGTCGAC (((..(((....)))))) | 39.6 °C | -13.1 kcal/mol |
| GTCTAGGCGAAAGCCGAC (((..(((....)))))) | 44.5 °C | -10.8 kcal/mol |
| GTCTATGCGAAAGCAGAC (((..(((....)))))) | 42.1 °C | -16.9 kcal/mol |
| GTCTATTCGAAAGAAGAC (((..(((....)))))) | 23.8 °C | -8.48 kcal/mol |
| GTCTCACCGAAAGGTGAC (((..(((....)))))) | 36.1 °C | -7.93 kcal/mol |
| GTCTCACGAAAGTGCGAC (((.(((....))).))) | 50.3 °C | -38.7 kcal/mol |
| GTCTCACGAAAGTGGGAC (((.(((....))).))) | 60.3 °C | -41.5 kcal/mol |
| GTCTCAGCGAAAGCTGAC (((..(((....)))))) | 36.2 °C | -8.27 kcal/mol |
| GTCTCCGAAAGGACTGAC ((((((....)))..))) | 34.4 °C | -14.6 kcal/mol |
| GTCTCCGAAAGGAGCGAC ((((((....)))..))) | 53.9 °C | -16.1 kcal/mol |

| Sequence | Tm [1] | folding enthalpy [2] |
| --- | --- | --- |
| GTCTCCGAAAGGAGGAC ((((((....))).))) | 50.8 °C | -16.4 kcal/mol |
| GTCTCCGGAAACGGAGGC (.(((((....))))).) | 61.7 °C | -25.2 kcal/mol |
| GTCTCGCGAAAGCGTGAC (((.(((....))).))) | 60.7 °C | -28.6 kcal/mol |
| GTCTCTACGAAAGTAGAC (((..(((....)))))) | 33.2 °C | -11.2 kcal/mol |
| GTCTCTGAAAAGAGAC ((((((....)))))) | 58.1 °C | -33.4 kcal/mol |
| GTCTCTGCGAAAGCAGAC (((..(((....)))))) | 34.3 °C | -8.28 kcal/mol |
| GTCTGACGAAAGTCCGAC (((.(((....))).))) | 49 °C | -28.5 kcal/mol |
| GTCTGACGAAAGTCGAC (((.(((....)))))) | 49 °C | -16.9 kcal/mol |
| GTCTGACGAAAGTCGGAC (((.(((....))).))) | 62.4 °C | -35.8 kcal/mol |
| GTCTGAGGAAACCCAGAC (((((.(....).))))) | 45.9 °C | -31.8 kcal/mol |
| GTCTGAGGAAACTTGGAC (((..((....))..))) | 31.7 °C | -15.9 kcal/mol |
| GTCTGCCCGAAAGGGGAC (((..(((....)))))) | 34.8 °C | -10.9 kcal/mol |
| GTCTGCGAAAGCACCGAC ((((((....)))..))) | 32.3 °C | -12.7 kcal/mol |
| GTCTGCGAAAGCACTGAC ((((((....)))..))) | 36.3 °C | -15.1 kcal/mol |
| GTCTGCGAAAGCAGTGAC ((((((....)))..))) | 40.5 °C | -9.57 kcal/mol |
| GTCTGGCGAAAGCCTGAC (((.(((....))).))) | 62 °C | -26.8 kcal/mol |
| GTCTGGTCGAAAGACGAC (((..(((....)))))) | 41.5 °C | -17.2 kcal/mol |
| GTCTGTGAAAACAGAC ((((((....)))))) | 57.8 °C | -36.1 kcal/mol |
| GTCTGTGGAAACACAGAC (((((((....))))))) | 65.1 °C | -50.5 kcal/mol |
| GTCTTACGAAAGTACGAC (((.(((....))).))) | 43.8 °C | -34.5 kcal/mol |
| GTCTTACGAAAGTAGGAC (((.(((....))).))) | 48.9 °C | -28.2 kcal/mol |
| GTCTTACGAAAGTATGAC (((.(((....))).))) | 48.3 °C | -30.9 kcal/mol |
| GTCTTATCGAAAGATGAC (((..(((....)))))) | 28.5 °C | -20.1 kcal/mol |

| Sequence | Tm [1] | folding enthalpy [2] |
| --- | --- | --- |
| GTCTTCGAAAGAAGAGAC ((((((....)))..))) | 36.5 °C | -16.7 kcal/mol |
| GTCTTCGAAAGAAGCGAC ((((((....)))..))) | 44.7 °C | -20 kcal/mol |
| GTCTTCGAAAGAAGGAC ((((((....))).))) | 41.6 °C | -16.4 kcal/mol |
| GTCTTCGCGAAAGCGGAC (((..(((....)))))) | 30.4 °C | -10.6 kcal/mol |
| GTCTTCTCGAAAGAGGAC (((..(((....)))))) | 33.5 °C | -17.2 kcal/mol |
| GTCTTGGAAACAAGAC ((((((....)))))) | 54.9 °C | -35.3 kcal/mol |
| GTCTTGGCGAAAGCCGAC (((..(((....)))))) | 37.5 °C | -9.96 kcal/mol |
| GTCTTGGGAAACTGAGAC ((((..(....)..)))) | 35.1 °C | -23.8 kcal/mol |
| GTCTTTGGAAACGAAGAC (((((.(....).))))) | 45 °C | -30.6 kcal/mol |
| GTGAAACGAAAGTTACAC (((.(((....))).))) | 46.2 °C | -29.7 kcal/mol |
| GTGAAACGAAAGTTGCAC (((.(((....))).))) | 51.6 °C | -31.2 kcal/mol |
| GTGAAAGGAAACTTTCAC (((((((....))))))) | 54.1 °C | -50.6 kcal/mol |
| GTGAACGAAAGTTAGCAC ((((((....)))..))) | 29.1 °C | -12.5 kcal/mol |
| GTGAACGGAAACGTTTGC (..((((....))))..) | 38.9 °C | -22.6 kcal/mol |
| GTGAAGAAATTCAC (((((....))))) | 38.3 °C | -18.8 kcal/mol |
| GTGAAGACGAAAGTCCAC (((..(((....)))))) | 41.6 °C | -18.4 kcal/mol |
| GTGAAGCGAAAGCTACAC (((.(((....))).))) | 55.7 °C | -30.1 kcal/mol |
| GTGAAGCGAAAGCTGCAC (((.(((....))).))) | 61 °C | -35 kcal/mol |
| GTGAAGGGAAACCCTCAC ((((.((....)).)))) | 43.3 °C | -26.9 kcal/mol |
| GTGAAGGGAAACTTTCAC (((((.(....).))))) | 40.2 °C | -24.8 kcal/mol |
| GTGAATCGAAAGATCCAC (((.(((....))).))) | 43.4 °C | -27.7 kcal/mol |
| GTGACAACGAAAGTTCAC (((..(((....)))))) | 34.8 °C | -11.1 kcal/mol |
